Experimental data: ChEMBL document CHEMBL4219118, “Cathepsin B inhibitors: Further exploration of the nitroxoline core” (Bioorg Med Chem Lett, 2018)
One block for each molecule: values may come before it. Calls of active or inactive are those of the source. No cut-off for these calls is given here.

Assays:
Cathepsin B [1] = target: T1, Cathepsin B (Homo sapiens, UniProt P07858); assay: Inhibition of recombinant human cathepsin B exopeptidase activity assessed as residual activity at 50 uM using Abz-Gly-Ile-Val-Arg-Ala-Lys(Dnp)-OH as substrate in presence of pH 5 acetate buffer by fluorescence assay relative to control
Cathepsin B [2] = target: T1, Cathepsin B; assay: Inhibition of recombinant human cathepsin B endopeptidase activity assessed as residual activity at 50 uM using Z-Arg-Arg-AMC as substrate in presence of pH 6 phosphate buffer by fluorescence assay relative to control
Cathepsin B [3] = target: T1, Cathepsin B; assay: Non-competitive inhibition of recombinant human cathepsin B exopeptidase activity assessed as inhibitory constant for enzyme-substrate-inhibitor complex using Abz-Gly-Ile-Val-Arg-Ala-Lys(Dnp)-OH as substrate in presence of pH 5 acetate buffer by fluorescence assay
Cathepsin B [4] = target: T1, Cathepsin B; assay: Competitive inhibition of recombinant human cathepsin B endopeptidase activity assessed as inhibitory constant for enzyme-inhibitor complex using Z-Arg-Arg-AMC as substrate in presence of pH 4.5 acetate buffer by fluorescence assay
Method in brief: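 Recombinant cathepsin B endopeptidase activity assayed with the small substrate Z-Arg-Arg-AMC at pH 4.5. Acidic conditions chosen to shift the enzyme toward the closed (exopeptidase) conformation. Ki reported.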

U-87 MG [5] = assay: Cytotoxicity against human U87MG cells assessed as decrease in cell viability after 72 hrs by MTS assay; type: cell-based; conditions: u-87mg atcc
Cathepsin B [6] = target: T1, Cathepsin B; assay: Non-competitive inhibition of recombinant human cathepsin B exopeptidase activity assessed as inhibitory constant for enzyme-inhibitor complex using Abz-Gly-Ile-Val-Arg-Ala-Lys(Dnp)-OH as substrate in presence of pH 5 acetate buffer by fluorescence assay
Pro-cathepsin H [7] = target: T2, Pro-cathepsin H (Homo sapiens, UniProt P09668); assay: Non-competitive inhibition of human liver cathepsin H assessed as inhibitory constant for enzyme-inhibitor complex using R-AMC as substrate in presence of pH 6 phosphate buffer by fluorescence assay
T2 sequence (P09668 whole entry): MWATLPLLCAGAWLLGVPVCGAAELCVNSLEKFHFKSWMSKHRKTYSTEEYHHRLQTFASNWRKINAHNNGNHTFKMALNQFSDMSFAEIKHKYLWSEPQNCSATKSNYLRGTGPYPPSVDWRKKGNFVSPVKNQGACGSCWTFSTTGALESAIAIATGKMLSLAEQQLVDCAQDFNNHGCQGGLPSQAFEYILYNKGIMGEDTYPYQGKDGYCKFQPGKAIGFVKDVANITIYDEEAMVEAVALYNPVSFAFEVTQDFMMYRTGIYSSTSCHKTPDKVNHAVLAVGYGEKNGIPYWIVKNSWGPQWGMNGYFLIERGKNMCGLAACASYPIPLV

Cathepsin B [8] = target: T1, Cathepsin B; assay: Inhibition of cathepsin B in human MCF-10A neoT cells assessed as proteolysis of extracellular membrane by measuring decrease in extracellular degradation of DQ-collagen 4 at 5 uM incubated for 6 hrs measured for 2 hrs by fluorescence based spectrofluorimetric assay relative to control; type: cell-based
Method in brief: (§1)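 MCF-10A neoT cells (5 × 10⁴) incubated with DQ-collagen IV in the presence of compound or DMSO. Extracellular degradation product read by spectrofluorimetry. Mean of n = 3, six replicates per experiment.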

MCF-10A-neoT [9] = assay: Cytotoxicity against human MCF10AneoT cells assessed as decrease in cell viability after 72 hrs by MTS assay; type: cell-based
MCF-10A-neoT [10] = assay: Antiinvasive activity against human MCF10AneoT cells at 5 uM incubated for 1 hr measured every 15 mins for 72 hrs by real time xCELLigence assay relative to control; type: functional
Method in brief: (§2)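 MCF-10A neoT cells (3 × 10⁴) seeded on Matrigel-coated (1 mg/mL) upper compartments of CIM-plates. Compound or DMSO (0.05%) added to growth medium in both upper and lower compartments. Invasion followed by impedance (cell index) for 72 h. Slopes (1/h) between 4 and 14 h converted to percentage invasion versus DMSO. Means of n = 2, each run in triplicate.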

Cathepsin B [11] = target: T1, Cathepsin B; assay: (§3) Inhibition of cathepsin B in human MCF-10A neoT cells assessed as proteolysis of extracellular membrane by measuring decrease in intracellular degradation of DQ-collagen 4 at 50 uM incubated for 2 hrs followed by DQ-collagen addition measured for 2 hrs by propidium iodide staining based flow cytometry relative to control; type: cell-based
Method in brief: (§4)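 MCF-10A neoT cells (6 × 10⁴) treated with compound or DMSO. Intracellular DQ-collagen IV degradation measured by flow cytometry, with unlabeled cells as background. Reduction expressed versus DMSO. Mean of n = 3, run in duplicate.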

Procathepsin L [12] = target: T3, Procathepsin L (Homo sapiens, UniProt P07711); assay: Competitive inhibition of recombinant human cathepsin L expressed in Escherichia coli assessed as inhibitory constant for enzyme-inhibitor complex using Z-FR-AMC as substrate in presence of pH 6 phosphate buffer by fluorescence assay
T3 sequence (P07711 whole entry): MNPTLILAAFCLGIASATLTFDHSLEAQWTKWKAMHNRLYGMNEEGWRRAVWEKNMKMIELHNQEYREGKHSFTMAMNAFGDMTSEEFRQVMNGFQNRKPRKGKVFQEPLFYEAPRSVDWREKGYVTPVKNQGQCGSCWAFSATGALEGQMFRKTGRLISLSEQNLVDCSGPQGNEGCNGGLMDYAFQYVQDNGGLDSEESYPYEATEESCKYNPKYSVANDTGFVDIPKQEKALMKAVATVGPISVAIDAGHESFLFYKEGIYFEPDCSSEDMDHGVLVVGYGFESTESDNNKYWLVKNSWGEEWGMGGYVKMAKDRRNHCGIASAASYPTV

Pro-cathepsin H [13] = target: T2, Pro-cathepsin H; assay: Non-competitive inhibition of human liver cathepsin H assessed as inhibitory constant for enzyme-substrate-inhibitor complex using R-AMC as substrate in presence of pH 6 phosphate buffer by fluorescence assay
Cathepsin B [14] = target: T1, Cathepsin B; assay: Uncompetitive inhibition of recombinant human cathepsin B endopeptidase activity assessed as inhibitory constant for enzyme-substrate-inhibitor complex using Z-Arg-Arg-AMC as substrate in presence of pH 6 phosphate buffer by fluorescence assay
Cathepsin B [15] = target: T1, Cathepsin B; assay: as §3, with “12.5” for “50”; type: cell-based; method in brief: as §4
U-87 MG [16] = assay: Growth inhibition of human U87MG tumor spheroids at 1.25 uM measured up to 3 days by light microscopy; type: functional, cell-based; conditions: U-87MG ATCC
Method in brief: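 U-87 MG multicellular spheroids formed by hanging drop and implanted in Matrigel with compound. Spheroid dimensions measured for up to three days and volume calculated. Means of n = 2.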

Cathepsin B [17] = target: T1, Cathepsin B; assay: Inhibition of cathepsin B in human MCF-10A neoT cells assessed as proteolysis of extracellular membrane by measuring decrease in extracellular degradation of DQ-collagen 4 at 1.25 uM incubated for 6 hrs measured for 2 hrs by fluorescence based spectrofluorimetric assay relative to control; type: cell-based; method in brief: as §1
Pro-cathepsin H [18] = target: T2, Pro-cathepsin H; assay: Competitive inhibition of human liver cathepsin H assessed as inhibitory constant for enzyme-inhibitor complex using R-AMC as substrate in presence of pH 6 phosphate buffer by fluorescence assay
MCF-10A-neoT [19] = assay: Antiinvasive activity against human MCF10AneoT cells at 1.25 uM incubated for 1 hr measured every 15 mins for 72 hrs by real time xCELLigence assay relative to control; type: functional; method in brief: as §2
Cathepsin B [20] = target: T1, Cathepsin B; assay: Inhibition of recombinant human cathepsin B endopeptidase activity assessed as inhibitory constant for enzyme-inhibitor complex using Z-Arg-Arg-AMC as substrate in presence of pH 6 phosphate buffer by fluorescence assay
Cathepsin B [21] = target: T1, Cathepsin B; assay: Uncompetitive inhibition of recombinant human cathepsin B exopeptidase activity assessed as inhibitory constant for enzyme-substrate-inhibitor complex using Abz-Gly-Ile-Val-Arg-Ala-Lys(Dnp)-OH as substrate in presence of pH 5 acetate buffer by fluorescence assay
Cathepsin B [22] = target: T1, Cathepsin B; assay: Non-competitive inhibition of recombinant human cathepsin B endopeptidase activity assessed as inhibitory constant for enzyme-substrate-inhibitor complex using Z-Arg-Arg-AMC as substrate in presence of pH 6 phosphate buffer by fluorescence assay
Cathepsin B [23] = target: T1, Cathepsin B; assay: Non-competitive inhibition of recombinant human cathepsin B endopeptidase activity assessed as inhibitory constant for enzyme-inhibitor complex using Z-Arg-Arg-AMC as substrate in presence of pH 6 phosphate buffer by fluorescence assay
Cathepsin B [24] = target: T1, Cathepsin B; assay: Competitive inhibition of recombinant human cathepsin B exopeptidase activity assessed as inhibitory constant for enzyme-inhibitor complex using Abz-Gly-Ile-Val-Arg-Ala-Lys(Dnp)-OH as substrate in presence of pH 5 acetate buffer by fluorescence assay
Cathepsin B [25] = target: T1, Cathepsin B; assay: Mixed inhibition of recombinant human cathepsin B endopeptidase activity assessed as inhibitory constant for enzyme-substrate-inhibitor complex using Z-Arg-Arg-AMC as substrate in presence of pH 6 phosphate buffer by fluorescence assay
Cathepsin B [26] = target: T1, Cathepsin B; assay: Mixed inhibition of recombinant human cathepsin B exopeptidase activity assessed as inhibitory constant for enzyme-substrate-inhibitor complex using Abz-Gly-Ile-Val-Arg-Ala-Lys(Dnp)-OH as substrate in presence of pH 5 acetate buffer by fluorescence assay
Cathepsin B [27] = target: T1, Cathepsin B; assay: Mixed inhibition of recombinant human cathepsin B endopeptidase activity assessed as inhibitory constant for enzyme-inhibitor complex using Z-Arg-Arg-AMC as substrate in presence of pH 6 phosphate buffer by fluorescence assay
Cathepsin B [28] = target: T1, Cathepsin B; assay: Mixed inhibition of recombinant human cathepsin B exopeptidase activity assessed as inhibitory constant for enzyme-inhibitor complex using Abz-Gly-Ile-Val-Arg-Ala-Lys(Dnp)-OH as substrate in presence of pH 5 acetate buffer by fluorescence assay
Cathepsin B [29] = target: T1, Cathepsin B; assay: Inhibition of cathepsin B in human MCF-10A neoT cells assessed as proteolysis of extracellular membrane by measuring decrease in extracellular degradation of DQ-collagen 4 at 2.5 uM incubated for 6 hrs measured for 2 hrs by fluorescence based spectrofluorimetric assay; type: cell-based
Method in brief: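 MCF-10A neoT cells (5 × 10⁴) exposed to compound or DMSO vehicle control with DQ-collagen IV. Fluorescence of the extracellular cleavage product measured by spectrofluorimetry. Mean ± SEM of n = 3 experiments, each in six replicates.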

MCF-10A-neoT [30] = assay: Antiinvasive activity against human MCF10AneoT cells at 2.5 uM incubated for 1 hr measured every 15 mins for 72 hrs by real time xCELLigence assay relative to control; type: functional, cell-based; method in brief: as §2
Cathepsin B [31] = target: T1, Cathepsin B; assay: as §3, with “25” for “50”; type: cell-based
Method in brief: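 Intracellular DQ-collagen IV degradation in MCF-10A neoT cells (6 × 10⁴) treated with compound or DMSO, read by flow cytometry. Unlabeled cells served as background. Reduction in intracellular signal reported against DMSO as mean ± SEM, n = 3 experiments, each in duplicate.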

Procathepsin L [32] = target: T3, Procathepsin L; assay: Non-competitive inhibition of recombinant human cathepsin L expressed in Escherichia coli assessed as inhibitory constant for enzyme-substrate-inhibitor complex using Z-FR-AMC as substrate in presence of pH 6 phosphate buffer by fluorescence assay
Procathepsin L [33] = target: T3, Procathepsin L; assay: Non-competitive inhibition of recombinant human cathepsin L expressed in Escherichia coli assessed as inhibitory constant for enzyme-inhibitor complex using Z-FR-AMC as substrate in presence of pH 6 phosphate buffer by fluorescence assay
Pro-cathepsin H [34] = target: T2, Pro-cathepsin H; assay: Uncompetitive inhibition of human liver cathepsin H assessed as inhibitory constant for enzyme-substrate-inhibitor complex using R-AMC as substrate in presence of pH 6 phosphate buffer by fluorescence assay
Cathepsin B [35] = target: T1, Cathepsin B; assay: Competitive inhibition of recombinant human cathepsin B endopeptidase activity assessed as inhibitory constant for enzyme-inhibitor complex using Z-Arg-Arg-AMC as substrate in presence of pH 6 phosphate buffer by fluorescence assay

Activity (Cathepsin B [1]): 24.7%
Activity (Cathepsin B [2]): 21.9%
Structure (SMILES): O=[N+]([O-])c1ccc(O)c2ncccc12

Ki (Cathepsin B [3]): 185 µM
Ki (Cathepsin B [4]): Not Active
Ki (Cathepsin B [6]): 185 µM
Ki (Pro-cathepsin H [7]): 329 µM
inhibition (Cathepsin B [8]): Active
inhibition (Cathepsin B [11]): 15%
Ki (Procathepsin L [12]): 195 µM
Ki (Pro-cathepsin H [13]): 329 µM
Ki (Cathepsin B [14]): 124 µM
Structure (SMILES): N#CC1(NC(=O)c2cc([N+](=O)[O-])c3cccnc3c2O)CC1
Activity (U-87 MG [5]): Non-Toxic
Activity (MCF-10A-neoT [9]): Non-Toxic
Activity (MCF-10A-neoT [10]): 70%

Ki (Cathepsin B [4]; read-out: Ki): 237 µM
inhibition (Cathepsin B [15]): 35%
Ki (Procathepsin L [12]): 5 µM
inhibition (Cathepsin B [17]): 45%
Ki (Pro-cathepsin H [18]): 108 µM
Ki (Cathepsin B [20]): 8.2 µM
Ki (Cathepsin B [14]): 8 µM
Ki (Cathepsin B [21]): 13 µM
Structure (SMILES): O=C(NCC1CCN(c2nc3ccccc3o2)CC1)c1cc([N+](=O)[O-])c2cccnc2c1O
Activity (U-87 MG [5]): Non-Toxic
Activity (MCF-10A-neoT [9]): Non-Toxic
growth inhibition (GI) (U-87 MG [16]): Active
Activity (MCF-10A-neoT [19]): 50%

Ki (Cathepsin B [22]): 128 µM
Ki (Cathepsin B [23]): 247 µM
Ki (Cathepsin B [24]): 247 µM
Structure (SMILES): N#CC1(NC(=O)c2cc([N+](=O)[O-])ccc2O)CC1

Ki (Cathepsin B [4]; read-out: Ki): 153 µM
Ki (Pro-cathepsin H [7]): 89 µM
Ki (Cathepsin B [25]): 99 µM
Ki (Procathepsin L [12]): 122 µM
Ki (Pro-cathepsin H [13]): 89 µM
Ki (Cathepsin B [26]): 77 µM
Ki (Cathepsin B [27]): 181 µM
Ki (Cathepsin B [28]): 469 µM
inhibition (Cathepsin B [29]): Active
inhibition (Cathepsin B [31]): 80%
Structure (SMILES): Cc1ccc2c([N+](=O)[O-])ccc(O)c2n1
Activity (U-87 MG [5]): Non-Toxic
Activity (MCF-10A-neoT [9]): Non-Toxic
Activity (MCF-10A-neoT [30]): inactive

Ki (Cathepsin B [4]; read-out: Ki): 206 µM
inhibition (Cathepsin B [8]): Active
Ki (Procathepsin L [32]): 155 µM
inhibition (Cathepsin B [11]): 60%
Ki (Procathepsin L [33]): 155 µM
Ki (Pro-cathepsin H [34]): 462 µM
Ki (Cathepsin B [26]): 30 µM
Ki (Cathepsin B [28]): 128 µM
Ki (Cathepsin B [14]): 67 µM
Structure (SMILES): N#CCNC(=O)c1cc([N+](=O)[O-])c2cccnc2c1O
Activity (U-87 MG [5]): Non-Toxic
Activity (MCF-10A-neoT [9]): Non-Toxic
Activity (MCF-10A-neoT [10]): 20%

Ki (Cathepsin B [3]): 190 µM
Ki (Cathepsin B [4]; read-out: Ki): 294 µM
Ki (Cathepsin B [6]): 190 µM
Ki (Cathepsin B [35]): 240 µM
Structure (SMILES): N#CCNC(=O)c1ccc([N+](=O)[O-])c2cccnc12
